According to ChEMBL document CHEMBL4689842, “EUbOPEN Chemogenomics Library wave 1” (2021):

Test system: Fibroblast
Test: Multiplex assay against human fibroblast
Type: toxicity, cell-based
Outline: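 Live cells were stained at seeding with Hoechst33342, BioTracker Green Microtubule Cytoskeleton Dye, MitoTracker Red and Annexin V Alexa Fluor 680. Following compound addition, they were imaged on a CQ1 microscope at 37°C and 5% CO2 and gated by CellPathfinder machine learning into Hoechst high-intensity objects or normal cells, with normal cells split into healthy, pyknosed or fragmented nuclei and pyknosed cells into mitotic or apoptotic. Tubulin, mitochondrial-mass and membrane-permeability phenotypes are per cents of healthy-nucleus cells.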

[1] = 12 h, 1 µM, compound concentration 1 uM, replicate 1
[2] = 12 h, 1 µM, compound concentration 1 uM, replicate 2
[3] = 12 h, 10 µM, compound concentration 10 uM, replicate 1
[4] = 12 h, 10 µM, compound concentration 10 uM, replicate 2
[5] = 24 h, 1 µM, compound concentration 1 uM, replicate 1
[6] = 24 h, 1 µM, compound concentration 1 uM, replicate 2
[7] = 24 h, 10 µM, compound concentration 10 uM, replicate 1
[8] = 24 h, 10 µM, compound concentration 10 uM, replicate 2
[9] = 48 h, 1 µM, compound concentration 1 uM, replicate 1
[10] = 48 h, 1 µM, compound concentration 1 uM, replicate 2
[11] = 48 h, 10 µM, compound concentration 10 uM, replicate 1
[12] = 48 h, 10 µM, compound concentration 10 uM, replicate 2

**Q.** Which results are given for CNc1cc(Oc2cc(C(=O)Nc3cc(N4CCN(C)CC4)cc(C(F)(F)F)c3)ccc2C)ncn1?
**A.** Population Apoptotic (%) [1]: 61%; Population Fragmented Nuclei (%) [1]: 31%; Population Healthy Nuclei (%) [1]: 39%; Population Hoechst High Intensity Objects (%) [1]: 9%; Population Membrane Permeable-Phenotype (%) [1]: 25%; Population Mitochondria Different-Phenotype (%) [1]: 17%; Population Mitotic Cells (%) [1]: 38%; Population Normal (%) [1]: 90%; Population Pyknosed Nuclei (%) [1]: 29%; Population Tubulin-Different-Phenotype (%) [1]: 53%; Total Cell Count [1]: 147; Population Apoptotic (%) [2]: 54%; Population Fragmented Nuclei (%) [2]: 10%; Population Healthy Nuclei (%) [2]: 73%; Population Hoechst High Intensity Objects (%) [2]: 2%; Population Membrane Permeable-Phenotype (%) [2]: 10%; Population Mitochondria Different-Phenotype (%) [2]: 60%; Population Mitotic Cells (%) [2]: 45%; Population Normal (%) [2]: 97%; Population Pyknosed Nuclei (%) [2]: 16%; Population Tubulin-Different-Phenotype (%) [2]: 52%; Total Cell Count [2]: 56; Population Apoptotic (%) [3]: 54%; Population Fragmented Nuclei (%) [3]: 27%; Population Healthy Nuclei (%) [3]: 26%; Population Hoechst High Intensity Objects (%) [3]: 18%; Population Membrane Permeable-Phenotype (%) [3]: 37%; Population Mitochondria Different-Phenotype (%) [3]: 45%; Population Mitotic Cells (%) [3]: 45%; Population Normal (%) [3]: 81%; Population Pyknosed Nuclei (%) [3]: 46%; Population Tubulin-Different-Phenotype (%) [3]: 65%; Total Cell Count [3]: 186; Population Apoptotic (%) [4]: 73%; Population Fragmented Nuclei (%) [4]: 24%; Population Healthy Nuclei (%) [4]: 13%; Population Hoechst High Intensity Objects (%) [4]: 33%; Population Membrane Permeable-Phenotype (%) [4]: 58%; Population Mitochondria Different-Phenotype (%) [4]: 66%; Population Mitotic Cells (%) [4]: 26%; Population Normal (%) [4]: 66%; Population Pyknosed Nuclei (%) [4]: 61%; Population Tubulin-Different-Phenotype (%) [4]: 66%; Total Cell Count [4]: 70; Population Apoptotic (%) [5]: 61%; Population Fragmented Nuclei (%) [5]: 30%; Population Healthy Nuclei (%) [5]: 38%; Population Hoechst High Intensity Objects (%) [5]: 11%; Population Membrane Permeable-Phenotype (%) [5]: 16%; Population Mitochondria Different-Phenotype (%) [5]: 10%; Population Mitotic Cells (%) [5]: 38%; Population Normal (%) [5]: 88%; Population Pyknosed Nuclei (%) [5]: 30%; Population Tubulin-Different-Phenotype (%) [5]: 71%; Total Cell Count [5]: 163; Population Apoptotic (%) [6]: 50%; Population Fragmented Nuclei (%) [6]: 16%; Population Healthy Nuclei (%) [6]: 63%; Population Hoechst High Intensity Objects (%) [6]: 6%; Population Membrane Permeable-Phenotype (%) [6]: 13%; Population Mitochondria Different-Phenotype (%) [6]: 68%; Population Mitotic Cells (%) [6]: 50%; Population Normal (%) [6]: 93%; Population Pyknosed Nuclei (%) [6]: 19%; Population Tubulin-Different-Phenotype (%) [6]: 51%; Total Cell Count [6]: 58; Population Apoptotic (%) [7]: 80%; Population Fragmented Nuclei (%) [7]: 34%; Population Healthy Nuclei (%) [7]: 19%; Population Hoechst High Intensity Objects (%) [7]: 18%; Population Membrane Permeable-Phenotype (%) [7]: 15%; Population Mitochondria Different-Phenotype (%) [7]: 57%; Population Mitotic Cells (%) [7]: 19%; Population Normal (%) [7]: 81%; Population Pyknosed Nuclei (%) [7]: 45%; Population Tubulin-Different-Phenotype (%) [7]: 76%; Total Cell Count [7]: 163; Population Apoptotic (%) [8]: 76%; Population Fragmented Nuclei (%) [8]: 16%; Population Healthy Nuclei (%) [8]: 23%; Population Hoechst High Intensity Objects (%) [8]: 48%; Population Membrane Permeable-Phenotype (%) [8]: 80%; Population Mitochondria Different-Phenotype (%) [8]: 80%; Population Mitotic Cells (%) [8]: 23%; Population Normal (%) [8]: 51%; Population Pyknosed Nuclei (%) [8]: 60%; Population Tubulin-Different-Phenotype (%) [8]: 80%; Total Cell Count [8]: 76; Population Apoptotic (%) [9]: 84%; Population Fragmented Nuclei (%) [9]: 37%; Population Healthy Nuclei (%) [9]: 43%; Population Hoechst High Intensity Objects (%) [9]: 15%; Population Membrane Permeable-Phenotype (%) [9]: 12%; Population Mitochondria Different-Phenotype (%) [9]: 10%; Population Mitotic Cells (%) [9]: 16%; Population Normal (%) [9]: 84%; Population Pyknosed Nuclei (%) [9]: 19%; Population Tubulin-Different-Phenotype (%) [9]: 65%; Total Cell Count [9]: 150; Population Apoptotic (%) [10]: 60%; Population Fragmented Nuclei (%) [10]: 43%; Population Healthy Nuclei (%) [10]: 52%; Population Hoechst High Intensity Objects (%) [10]: 23%; Population Mitochondria Different-Phenotype (%) [10]: 3%; Population Mitotic Cells (%) [10]: 40%; Population Normal (%) [10]: 76%; Population Pyknosed Nuclei (%) [10]: 4%; Population Tubulin-Different-Phenotype (%) [10]: 49%; Total Cell Count [10]: 158; Population Apoptotic (%) [11]: 75%; Population Fragmented Nuclei (%) [11]: 59%; Population Healthy Nuclei (%) [11]: 10%; Population Hoechst High Intensity Objects (%) [11]: 30%; Population Membrane Permeable-Phenotype (%) [11]: 36%; Population Mitochondria Different-Phenotype (%) [11]: 54%; Population Mitotic Cells (%) [11]: 24%; Population Normal (%) [11]: 69%; Population Pyknosed Nuclei (%) [11]: 30%; Population Tubulin-Different-Phenotype (%) [11]: 72%; Total Cell Count [11]: 155; Population Apoptotic (%) [12]: 100%; Population Fragmented Nuclei (%) [12]: 84%; Population Healthy Nuclei (%) [12]: 11%; Population Hoechst High Intensity Objects (%) [12]: 34%; Population Membrane Permeable-Phenotype (%) [12]: 20%; Population Mitochondria Different-Phenotype (%) [12]: 80%; Population Mitotic Cells (%) [12]: 0%; Population Normal (%) [12]: 65%; Population Pyknosed Nuclei (%) [12]: 4%; Population Tubulin-Different-Phenotype (%) [12]: 80%; Total Cell Count [12]: 67

**Q.** What does the source list for CNC(=O)c1ccc(Nc2nc(OC3CCCC3)c3c(-c4ccc5nc(C)oc5c4)c[nH]c3n2)c(OC)c1?
**A.** Population Apoptotic (%) [1]: 69%; Population Fragmented Nuclei (%) [1]: 29%; Population Healthy Nuclei (%) [1]: 53%; Population Hoechst High Intensity Objects (%) [1]: 10%; Population Membrane Permeable-Phenotype (%) [1]: 46%; Population Mitochondria Different-Phenotype (%) [1]: 5%; Population Mitotic Cells (%) [1]: 30%; Population Normal (%) [1]: 89%; Population Pyknosed Nuclei (%) [1]: 17%; Population Tubulin-Different-Phenotype (%) [1]: 80%; Total Cell Count [1]: 237; Population Apoptotic (%) [2]: 33%; Population Fragmented Nuclei (%) [2]: 60%; Population Healthy Nuclei (%) [2]: 34%; Population Hoechst High Intensity Objects (%) [2]: 33%; Population Membrane Permeable-Phenotype (%) [2]: 45%; Population Mitochondria Different-Phenotype (%) [2]: 9%; Population Mitotic Cells (%) [2]: 66%; Population Normal (%) [2]: 66%; Population Pyknosed Nuclei (%) [2]: 4%; Population Tubulin-Different-Phenotype (%) [2]: 86%; Total Cell Count [2]: 96; Population Apoptotic (%) [3]: 77%; Population Fragmented Nuclei (%) [3]: 33%; Population Healthy Nuclei (%) [3]: 50%; Population Hoechst High Intensity Objects (%) [3]: 14%; Population Membrane Permeable-Phenotype (%) [3]: 14%; Population Mitotic Cells (%) [3]: 22%; Population Normal (%) [3]: 85%; Population Pyknosed Nuclei (%) [3]: 16%; Population Tubulin-Different-Phenotype (%) [3]: 26%; Total Cell Count [3]: 194; Population Apoptotic (%) [4]: 33%; Population Fragmented Nuclei (%) [4]: 60%; Population Healthy Nuclei (%) [4]: 27%; Population Hoechst High Intensity Objects (%) [4]: 40%; Population Membrane Permeable-Phenotype (%) [4]: 30%; Population Mitochondria Different-Phenotype (%) [4]: 7%; Population Mitotic Cells (%) [4]: 66%; Population Normal (%) [4]: 59%; Population Pyknosed Nuclei (%) [4]: 12%; Population Tubulin-Different-Phenotype (%) [4]: 23%; Population Apoptotic (%) [5]: 67%; Population Fragmented Nuclei (%) [5]: 36%; Population Healthy Nuclei (%) [5]: 41%; Population Hoechst High Intensity Objects (%) [5]: 10%; Population Membrane Permeable-Phenotype (%) [5]: 26%; Population Mitochondria Different-Phenotype (%) [5]: 11%; Population Mitotic Cells (%) [5]: 32%; Population Normal (%) [5]: 89%; Population Pyknosed Nuclei (%) [5]: 22%; Population Tubulin-Different-Phenotype (%) [5]: 79%; Total Cell Count [5]: 265; Population Apoptotic (%) [6]: 100%; Population Fragmented Nuclei (%) [6]: 62%; Population Healthy Nuclei (%) [6]: 35%; Population Hoechst High Intensity Objects (%) [6]: 35%; Population Membrane Permeable-Phenotype (%) [6]: 19%; Population Mitochondria Different-Phenotype (%) [6]: 19%; Population Mitotic Cells (%) [6]: 0%; Population Normal (%) [6]: 64%; Population Pyknosed Nuclei (%) [6]: 1%; Population Tubulin-Different-Phenotype (%) [6]: 90%; Total Cell Count [6]: 92; Population Fragmented Nuclei (%) [7]: 28%; Population Healthy Nuclei (%) [7]: 52%; Population Hoechst High Intensity Objects (%) [7]: 23%; Population Membrane Permeable-Phenotype (%) [7]: 5%; Population Mitochondria Different-Phenotype (%) [7]: 3%; Population Normal (%) [7]: 76%; Population Pyknosed Nuclei (%) [7]: 19%; Population Tubulin-Different-Phenotype (%) [7]: 19%; Total Cell Count [7]: 193; Population Apoptotic (%) [8]: 71%; Population Fragmented Nuclei (%) [8]: 60%; Population Healthy Nuclei (%) [8]: 25%; Population Hoechst High Intensity Objects (%) [8]: 40%; Population Membrane Permeable-Phenotype (%) [8]: 7%; Population Mitochondria Different-Phenotype (%) [8]: 7%; Population Mitotic Cells (%) [8]: 28%; Population Normal (%) [8]: 60%; Population Pyknosed Nuclei (%) [8]: 13%; Population Tubulin-Different-Phenotype (%) [8]: 23%; Total Cell Count [8]: 85
